Legend:
Assay type in all cases: functional, cell-based
[1] = Cytotoxicity against human HONE1 cells after 72 hrs by methylene blue dye assay; conditions: HONE1, 72 h
How it was run: (§1)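 Log-phase cells seeded at 5000 cells/mL/well in 24-well plates, exposed to a range of compound concentrations for 72 h. Growth read by methylene blue dye staining. IC50 (50% growth inhibition versus untreated control) read graphically; mean ± standard deviation of three independent replicates. IC50 above 10 µM taken as non-cytotoxic. Etoposide and cisplatin served as positive controls.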

HT-29 = test: Cytotoxicity against human HT-29 cells after 72 hrs by methylene blue dye assay; conditions: HT-29, 72 h; how it was run: as §1
KB = test: Cytotoxicity against human KB cells after 72 hrs by methylene blue dye assay; how it was run: as §1

CC1=CCC[C@H]2[C@@]1(C)[C@@H](OC(=O)C(=O)C(C)C)[C@H](OC(=O)c1cccnc1)[C@](C)(O)[C@]2(C)/C=C/C1=CC(=O)OC1
IC50 [1]: 4 µM
IC50 (HT-29): 5.5 µM
IC50 (KB): 4.2 µM

CC(=O)O[C@H]1[C@H](OC(=O)c2cccnc2)[C@](C)(O)[C@](C)(/C=C/C2=CC(=O)OC2)[C@H]2CCC=C(C)[C@]12C [6-O-ACETYLSCUTEHENANINE A]
IC50 [1]: 3.7 µM
IC50 (HT-29): 5.2 µM
IC50 (KB): 3.2 µM

COc1cc([C@@H]2c3cc4c(cc3[C@@H](O[C@@H]3O[C@@H]5CO[C@@H](C)O[C@H]5[C@H](O)[C@H]3O)[C@H]3COC(=O)[C@H]23)OCO4)cc(OC)c1O [ETOPOSIDE]
IC50 [1]: 1.2 µM
IC50 (HT-29): 2.3 µM
IC50 (KB): 1.3 µM

CC1=CCC[C@H]2[C@@]1(C)[C@@H](O)[C@H](OC(=O)c1cccnc1)[C@](C)(O)[C@]2(C)/C=C/C1=CC(=O)OC1 [SCUTEHENANINE A]
IC50 [1]: 3.1 µM
IC50 (HT-29): 5.8 µM
IC50 (KB): 4.5 µM

CC1=CCC[C@H]2[C@@]1(C)[C@@H](OC(=O)c1ccccc1)[C@H](O)[C@]1(C)O[C@@]3(COC(=O)C3)C[C@H](OC(=O)c3cccnc3)[C@]21C [SCUTEHENANINE B]
IC50 [1]: 3.5 µM
IC50 (HT-29): 5 µM
IC50 (KB): 4.7 µM

C=C1CCC[C@H]2[C@@]1(C)[C@@H](OC(=O)c1ccccc1)[C@H](O)[C@]1(C)O[C@@]3(COC(=O)C3)C[C@H](OC(=O)c3cccnc3)[C@]21C [SCUTEHENANINE C]
IC50 [1]: 3.4 µM
IC50 (HT-29): 5.3 µM
IC50 (KB): 2.9 µM

CC1=CCC[C@H]2[C@@]1(C)[C@@H](OC(=O)c1cccnc1)[C@H](OC(=O)c1ccccc1)[C@](C)(O)[C@]2(C)[C@H]1CC2=C(O1)C(=O)OC2 [SCUTEHENANINE D]
IC50 [1]: 4.1 µM
IC50 (HT-29): 6.4 µM
IC50 (KB): 2.8 µM

Source: ChEMBL document CHEMBL1154320, “Cytotoxic neo-clerodane diterpenoid alkaloids from Scutellaria barbata” (J Nat Prod, 2009)
